How the values were obtained:
[1] = Resistance index, ratio of IC50 for chloroquine-resistant asexual blood stage of Plasmodium falciparum K1 infected in human RBC to IC50 for chloroquine-sensitive asexual blood stage of Plasmodium falciparum NF54 infected in human RBC; format: functional
Plasmodium falciparum [2] = experiment: (§1) Antiplasmodial activity against chloroquine-sensitive asexual blood stage of Plasmodium falciparum NF54 infected in human RBC assessed as reduction in [3H]hypoxanthine incorporation preincubated for 48 hrs followed by [3H]hypoxanthine addition measured after 24 hrs by liquid scintillation counting method; format: functional, organism-based
In short: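 Asexual blood-stage P. falciparum NF54 assay, run as a modified [3H]-hypoxanthine incorporation assay. Values are the mean of n ≥ 2 assays; determinations differing more than 3-fold were excluded. Chloroquine and artesunate served as controls.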

Plasmodium falciparum [3] = experiment: as §1, with “chloroquine-resistant” for “chloroquine-sensitive”, “K1” for “NF54”; format: functional, organism-based
In short: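 Asexual blood-stage P. falciparum K1 (multidrug resistant) screened by modified [3H]-hypoxanthine incorporation assay; IC50 as mean of n ≥ 2 assays, replicates differing above 3-fold excluded; chloroquine and artesunate controls.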

Hemozoin = experiment: Inhibition of beta hematin formation after 5 hrs by NP40 detergent-based assay
Plasmodium falciparum [4] = experiment: Antiplasmodial activity against chloroquine-sensitive final late stage of Plasmodium falciparum NF54-Mal8p1.16-GFP-Luc gametocytes after 24 hrs by BacTiter-Glo assay; format: functional, organism-based; settings: NF54, 24 h
In short: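 Late-stage PfNF54 gametocytes produced in vitro; gametocytocidal IC50 via luciferase reporter and ATP bioluminescence platforms; n=3 independent biological replicates in technical triplicates, ± S.E.M.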

[5] = Metabolic stability in human liver microsomes assessed as parent compound remaining at 0.1 uM after 30 mins in presence of NADPH by LC-MS/MS analysis; settings: liver microsomes
[6] = Metabolic stability in Balb/c mouse liver microsomes assessed as parent compound remaining at 0.1 uM after 30 mins in presence of NADPH by LC-MS/MS analysis; settings: liver microsomes
[7] = Half life in Balb/c mouse liver microsomes at 0.1 uM in presence of NADPH by LC-MS/MS analysis; settings: liver microsomes
CHO = experiment: Cytotoxicity against CHO cells after 48 hrs by MTT assay; format: cell-based; settings: Cricetulus griseus
[8] = Selectivity index, ratio of IC50 for CHO cells to IC50 for chloroquine-sensitive asexual blood stage of Plasmodium falciparum NF54 infected in human RBC; format: toxicity; settings: Chinese hamster, read-out: Ratio IC50
In short: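 Selectivity index taken as the ratio of the CHO-cell IC50 to the P. falciparum NF54 IC50.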

Plasmodium berghei = experiment: Antimalarial activity against liver stage form of luciferase transfected Plasmodium berghei sporozoites infected in human HuH7 cells preincubated with host cells for 1 hr followed by plasmodial infection and measured after 48 hrs by bioluminescence method; format: functional, organism-based; settings: Huh-7
[9] = Half life in human liver microsomes at 0.1 uM in presence of NADPH by LC-MS/MS analysis; settings: liver microsomes

Q: Which Ratio IC50 [1] does the source give for `CS(=O)(=O)c1ccc(CNc2cc(C(F)(F)F)c(C#N)c3nc4cc(Cl)c(Cl)cc4n23)cc1` here?
A: Its Ratio IC50 is 1.05.

Q: What about the IC50 (Plasmodium falciparum [2]) of the same molecule?
A: Its IC50 is 5340 nM.

Q: And the IC50 (Plasmodium falciparum [3])?
A: Its IC50 is 5610 nM.

Q: What about the IC50 (Hemozoin) of the same molecule?
A: The IC50 was > 100000 nM.

Q: For `N#Cc1c(C(F)(F)F)cc(NCc2cccnc2)n2c1nc1ccccc12`, which IC50 (Plasmodium falciparum [2]) is on record?
A: Its IC50 is > 2720 nM.

Q: For `N#Cc1c(C(F)(F)F)cc(Nc2ncccn2)n2c1nc1ccccc12`, which IC50 (Plasmodium falciparum [2]) is on record?
A: Its IC50 is > 2690 nM.

Q: With `N#Cc1c(C(F)(F)F)cc(NCc2ccccc2)n2c1nc1ccccc12` as the molecule, how does the IC50 (Plasmodium falciparum [2]) read?
A: The IC50 was 6110 nM.

Q: For `Cc1ccc(Nc2cc(C(F)(F)F)c(C#N)c3nc4ccccc4n23)cc1`, which IC50 (Plasmodium falciparum [2]) is on record?
A: The IC50 was 2140 nM.

Q: With `N#Cc1c(C(F)(F)F)cc(NCc2ccc(OC(F)(F)F)cc2)n2c1nc1cc(Cl)c(Cl)cc12` as the molecule, how does the IC50 (Plasmodium falciparum [4]) read?
A: The IC50 was 210 nM.

Q: What about the remaining at 0.5 h, 0.1 µM [5] of the same molecule?
A: The remaining at 0.5 h, 0.1 µM was > 99%.

Q: And the remaining at 0.5 h, 0.1 µM [6]?
A: The remaining at 0.5 h, 0.1 µM was 82%.

Q: And the IC50 (Plasmodium falciparum [2])?
A: The IC50 was 440 nM.

Q: What about the half-life at 0.1 µM [7] of the same molecule?
A: Its half-life at 0.1 µM is 1.75 h.

Q: And the IC50 (CHO)?
A: The IC50 was 5020 nM.

Q: And the selectivity ratio [8]?
A: Its selectivity ratio is 11.

Q: What about the IC50 (Plasmodium berghei) of the same molecule?
A: Its IC50 is 190 nM.

Q: And the half-life at 0.1 µM [9]?
A: The half-life at 0.1 µM was > 2.5 h.

Q: For `Cc1ccc(CNc2cc(C(F)(F)F)c(C#N)c3nc4ccccc4n23)cc1`, which IC50 (Plasmodium falciparum [2]) is on record?
A: The IC50 was 1490 nM.

Q: What about the IC50 (CHO) of the same molecule?
A: The IC50 was 25000 nM.

Q: And the selectivity ratio [8]?
A: The selectivity ratio was 17.

Q: With `FC(F)(F)Oc1ccc(Nc2cc(C(F)(F)F)cc3nc4ccccc4n23)cc1` as the molecule, how does the Ratio IC50 [1] read?
A: Its Ratio IC50 is 0.79.

Q: And the IC50 (Plasmodium falciparum [2])?
A: Its IC50 is 4240 nM.

Q: And the IC50 (Plasmodium falciparum [3])?
A: Its IC50 is 3360 nM.

Q: For `N#Cc1c(C(F)(F)F)cc(NCc2ccc(F)cc2)n2c1nc1cc(Cl)c(Cl)cc12`, which IC50 (Plasmodium falciparum [4]) is on record?
A: The IC50 was 690 nM.

Q: And the remaining at 0.5 h, 0.1 µM [5]?
A: Its remaining at 0.5 h, 0.1 µM is 102%.

Q: And the Ratio IC50 [1]?
A: Its Ratio IC50 is 0.64.

Q: What about the remaining at 0.5 h, 0.1 µM [6] of the same molecule?
A: Its remaining at 0.5 h, 0.1 µM is 72%.

Q: What about the IC50 (Plasmodium falciparum [2]) of the same molecule?
A: Its IC50 is 440 nM.

Q: And the half-life at 0.1 µM [7]?
A: Its half-life at 0.1 µM is 1.05 h.

Q: And the IC50 (CHO)?
A: Its IC50 is 13000 nM.

Q: What about the IC50 (Plasmodium falciparum [3]) of the same molecule?
A: Its IC50 is 280 nM.

Q: What about the selectivity ratio [8] of the same molecule?
A: The selectivity ratio was 30.

Q: What about the half-life at 0.1 µM [9] of the same molecule?
A: The half-life at 0.1 µM was > 2.5 h.

Q: With `CNC(=O)c1ccc(Nc2cc(C(F)(F)F)c(C#N)c3nc4ccccc4n23)cc1` as the molecule, how does the IC50 (Plasmodium falciparum [2]) read?
A: The IC50 was > 10000 nM.

Q: Which IC50 (Plasmodium falciparum [2]) does the source give for `CC(Nc1cc(C(F)(F)F)c(C#N)c2nc3cc(Cl)c(Cl)cc3n12)c1ccc(S(C)(=O)=O)cc1` (stereo unspecified) here?
A: The IC50 was 4970 nM.

Q: What about the IC50 (Hemozoin) of the same molecule?
A: The IC50 was 32000 nM.

Q: Which IC50 (Plasmodium falciparum [2]) does the source give for `CS(=O)(=O)c1ccc(CNc2cc(C(F)(F)F)c(C#N)c3nc4ccccc4n23)cc1` here?
A: The IC50 was 12600 nM.

Q: With `N#Cc1c(C(F)(F)F)cc(NCc2ccc(O)cc2)n2c1nc1ccccc12` as the molecule, how does the IC50 (Plasmodium falciparum [2]) read?
A: The IC50 was 8740 nM.

Q: For `CN(C)C(=O)c1ccc(Nc2cc(C(F)(F)F)c(C#N)c3nc4ccccc4n23)cc1`, which IC50 (Plasmodium falciparum [2]) is on record?
A: Its IC50 is > 2360 nM.

Q: Which IC50 (Plasmodium falciparum [2]) does the source give for `N#Cc1c(C(F)(F)F)cc(NCc2cnccn2)n2c1nc1ccccc12` here?
A: Its IC50 is 2600 nM.

Q: Which IC50 (Plasmodium falciparum [2]) does the source give for `CN(C)C(=O)c1ccc(CNc2cc(C(F)(F)F)c(C#N)c3nc4ccccc4n23)cc1` here?
A: The IC50 was > 2280 nM.

Q: Which IC50 (Plasmodium falciparum [2]) does the source give for `CS(=O)(=O)c1ccc(Nc2cc(C(F)(F)F)c(C#N)c3nc4ccccc4n23)cc1` here?
A: The IC50 was > 2320 nM.

Q: Which IC50 (Plasmodium falciparum [4]) does the source give for `N#Cc1c(C(F)(F)F)cc(NCc2ccccn2)n2c1nc1cc(Cl)c(Cl)cc12` here?
A: The IC50 was 2480 nM.

Q: What about the remaining at 0.5 h, 0.1 µM [5] of the same molecule?
A: The remaining at 0.5 h, 0.1 µM was 72%.

Q: And the remaining at 0.5 h, 0.1 µM [6]?
A: Its remaining at 0.5 h, 0.1 µM is 31%.

Q: What about the IC50 (Plasmodium falciparum [2]) of the same molecule?
A: The IC50 was 1420 nM.

Q: What about the half-life at 0.1 µM [7] of the same molecule?
A: Its half-life at 0.1 µM is 0.3 h.

Q: What about the IC50 (CHO) of the same molecule?
A: Its IC50 is 750 nM.

Q: What about the selectivity ratio [8] of the same molecule?
A: The selectivity ratio was 0.5.

Q: What about the half-life at 0.1 µM [9] of the same molecule?
A: The half-life at 0.1 µM was 1.05 h.

Q: And the IC50 (Hemozoin)?
A: Its IC50 is 59000 nM.

Q: With `CN(Cc1ccccn1)c1cc(C(F)(F)F)c(C#N)c2nc3ccccc3n12` as the molecule, how does the IC50 (Plasmodium falciparum [2]) read?
A: The IC50 was > 2720 nM.

Q: For `N#Cc1c(C(F)(F)F)cc(Nc2ccc(CN3CCOCC3)cc2)n2c1nc1ccccc12`, which IC50 (Plasmodium falciparum [2]) is on record?
A: Its IC50 is > 2210 nM.

Q: And the IC50 (Hemozoin)?
A: The IC50 was 50000 nM.

Q: For `N#Cc1c(C(F)(F)F)cc(N2CCNCC2)n2c1nc1cc(Cl)c(Cl)cc12`, which IC50 (Plasmodium falciparum [2]) is on record?
A: Its IC50 is 8110 nM.

Q: Which Ratio IC50 [1] does the source give for `N#Cc1c(C(F)(F)F)cc(NCc2ccc(F)cc2)n2c1nc1ccccc12` here?
A: Its Ratio IC50 is 0.7.

Q: What about the IC50 (Plasmodium falciparum [2]) of the same molecule?
A: Its IC50 is 1270 nM.

Q: And the IC50 (CHO)?
A: Its IC50 is 45000 nM.

Q: What about the IC50 (Plasmodium falciparum [3]) of the same molecule?
A: The IC50 was 890 nM.

Q: And the selectivity ratio [8]?
A: Its selectivity ratio is 35.

Q: What about the IC50 (Plasmodium berghei) of the same molecule?
A: Its IC50 is 890 nM.

Q: For `CC(C)c1ccc(CNc2cc(C(F)(F)F)c(C#N)c3nc4ccccc4n23)cc1`, which IC50 (Plasmodium falciparum [2]) is on record?
A: Its IC50 is 2400 nM.

Q: Which results are given for `N#Cc1c(C(F)(F)F)cc(NCc2ccccn2)n2c1nc1ccccc12`?
A: Ratio IC50 [1]: 1.41; IC50 (Plasmodium falciparum [2]): 1160 nM; IC50 (CHO): > 272000 nM; IC50 (Plasmodium falciparum [3]): 1640 nM; selectivity ratio [8]: > 234; IC50 (Hemozoin): > 100000 nM

Q: Which results are given for `CC(Nc1cc(C(F)(F)F)c(C#N)c2nc3ccccc3n12)c1ccc(S(C)(=O)=O)cc1` (stereo unspecified)?
A: IC50 (Plasmodium falciparum [2]): > 2680 nM; IC50 (Hemozoin): > 100000 nM

Q: For `CN(C)c1ccc(CNc2cc(C(F)(F)F)c(C#N)c3nc4ccccc4n23)cc1`, which IC50 (Plasmodium falciparum [2]) is on record?
A: The IC50 was 2980 nM.

Q: For `NC(=O)c1c(C(F)(F)F)cc(NCc2ccc(F)cc2)n2c1nc1ccccc12`, which IC50 (Plasmodium falciparum [2]) is on record?
A: Its IC50 is > 6000 nM.

Q: For `NC(=O)c1c(C(F)(F)F)cc(NCc2ccc(OC(F)(F)F)cc2)n2c1nc1ccccc12`, which Ratio IC50 [1] is on record?
A: Its Ratio IC50 is 1.47.

Q: And the IC50 (Plasmodium falciparum [2])?
A: Its IC50 is 5160 nM.

Q: What about the IC50 (Plasmodium falciparum [3]) of the same molecule?
A: The IC50 was 7590 nM.

Q: For `COc1ncnc(Nc2cc(C(F)(F)F)c(C#N)c3nc4ccccc4n23)c1OC`, which IC50 (Plasmodium falciparum [2]) is on record?
A: The IC50 was > 2820 nM.
